Laboratory results taken from PMC3190051 (Bioorganic & medicinal chemistry letters, 2011).
Where a chain is given by its changes, count along the chain named. Where two headings read alike, the source gives them in different places. Values belong to the molecule of their own block, whether it stands above or below them.

How the values were obtained:
[1] = test system: M2–M5; assay: M2–M5 selectivity, full CRCs in HTS high-expressing CHO cell lines; format: cell-based, rat; conditions: read-out: M2–M5 EC50s; HTS high-expressing CHO cell line; average of at least three determinations
[2] = test system: TREx293-hM1 cells
[3] = test system: 68 GPCRs, ion channels and transporters (including all the BARs); conditions: 10 µM; cited from earlier work
[4] = test system: NMDA receptor currents in hippocampal CA1 pyramidal cells; conditions: cited from earlier work
[5] = test system: TREx293-hM1 cells; conditions: in cell culture; cited from earlier work
[6] = test system: M2–M5; conditions: read-out: EC50 versus M2–M5; ML071 probe data; cited from earlier work
[7] = molecular target: T1, M1 (Rattus norvegicus, UniProt P08482); assay: functional M1 agonist assay in rat HTS high-expressing CHO cell line; format: cell-based; conditions: 10 µM M1 single point screen
T1 sequence (P08482 1-460): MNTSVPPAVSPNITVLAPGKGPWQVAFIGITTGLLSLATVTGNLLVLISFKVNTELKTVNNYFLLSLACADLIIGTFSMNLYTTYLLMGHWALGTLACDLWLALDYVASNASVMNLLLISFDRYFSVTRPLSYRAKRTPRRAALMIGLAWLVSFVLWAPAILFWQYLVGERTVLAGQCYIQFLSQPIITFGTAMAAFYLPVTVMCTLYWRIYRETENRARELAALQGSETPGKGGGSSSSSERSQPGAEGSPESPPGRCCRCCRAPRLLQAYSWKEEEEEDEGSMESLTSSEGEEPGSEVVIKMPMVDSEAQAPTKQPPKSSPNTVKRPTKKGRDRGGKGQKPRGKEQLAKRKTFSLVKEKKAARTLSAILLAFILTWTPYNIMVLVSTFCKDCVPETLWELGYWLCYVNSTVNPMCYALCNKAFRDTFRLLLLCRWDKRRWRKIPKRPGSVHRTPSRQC

[8] = molecular target: T2, M1 (Homo sapiens, UniProt P11229); assay: M1 agonist assay in new cell lines with expression resembling native levels; format: cell-based, rat and human; conditions: new cell lines with expression more closely resembling native levels
T2 sequence (P11229 1-460): T1 sequence (P08482 1-460) with V5A, S254T, S309P, K320R, G337A, V413I

[9] = oral plasma:brain level; format: in vivo, male Sprague-Dawley rats; conditions: 10 mg/kg oral, 90 minute endpoint, individual animal
[10] = test system: NMDA receptor currents in hippocampal CA1 pyramidal cells; assay: potentiation of NMDA receptor currents, whole cell recording; format: cell-based; conditions: 30 µM
Outline: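 Whole-cell recording of NMDA-evoked currents in hippocampal CA1 pyramidal cells. Current amplitude was normalized and followed over time before, during and after application of 30 µM test compound.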

[11] = intrinsic clearance, rat; format: in vitro ADME
[12] = test system: 68 GPCRs, ion channels and transporters (including all the BARs); assay: radioligand binding panel of 68 GPCRs, ion channels and transporters; conditions: 10 µM
[13] = molecular target: D2 receptor (Homo sapiens, UniProt P14416); assay: functional D2 antagonism CRC; format: cell-based
[14] = intrinsic clearance, human; format: in vitro ADME

Chain of D2 receptor (P14416 whole entry): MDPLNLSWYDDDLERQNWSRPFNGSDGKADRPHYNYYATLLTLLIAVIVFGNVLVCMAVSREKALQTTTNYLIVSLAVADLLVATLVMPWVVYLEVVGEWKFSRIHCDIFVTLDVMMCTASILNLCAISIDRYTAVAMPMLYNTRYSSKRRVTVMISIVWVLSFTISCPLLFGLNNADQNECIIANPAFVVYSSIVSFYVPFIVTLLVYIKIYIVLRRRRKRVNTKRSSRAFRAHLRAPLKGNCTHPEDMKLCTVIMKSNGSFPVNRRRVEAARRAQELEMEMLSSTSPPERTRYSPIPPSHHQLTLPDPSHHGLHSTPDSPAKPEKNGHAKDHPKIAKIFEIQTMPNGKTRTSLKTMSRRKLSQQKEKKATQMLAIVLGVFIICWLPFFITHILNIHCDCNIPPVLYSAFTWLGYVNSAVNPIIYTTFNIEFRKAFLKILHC

SMILES: CCOC(=O)N1CCC(N2CCC[C@@H](NC(=O)c3ccc(F)cc3C)C2)CC1 [20a]
- EC50 [1]: > 10 µM

SMILES: CCOC(=O)N1CCC(N2CCC[C@@H](NC(=O)c3ccccc3)C2)CC1 [20b]
- EC50 [1]: > 10 µM

SMILES: CCOC(=O)N1CCC(N2CCC[C@@H](NC(=O)c3cccc(F)c3)C2)CC1 [20c]
- EC50 [1]: > 10 µM

SMILES: CCOC(=O)N1CCC(N2CCC[C@@H](NC(=O)c3cccc(OC)c3)C2)CC1 [20d]
- EC50 [1]: > 10 µM

SMILES: CCOC(=O)N1CCC(N2CCC[C@@H](NC(=O)c3ccc(F)c(F)c3)C2)CC1 [20e]
- EC50 [1]: > 10 µM

SMILES: CCOC(=O)N1CCC(N2CCC[C@@H](NC(=O)c3ccc(C)cc3)C2)CC1 [20f]
- EC50 [1]: > 10 µM

SMILES: CCOC(=O)N1CCC(N2CCC[C@@H](NC(=O)C3CCCCC3)C2)CC1 [20g]
- EC50 [1]: > 10 µM

SMILES: CCOC(=O)N1CCC(N2CCC[C@@H](NC(=O)c3cccs3)C2)CC1 [20h]
- EC50 [1]: > 10 µM

SMILES: CCOC(=O)N1CCC(N2CCC[C@@H](NC(=O)c3ccc(OC)cc3)C2)CC1 [20i]
- EC50 [1]: > 10 µM

SMILES: CCOC(=O)N1CCC(N2CCC[C@@H](NC(=O)C3CCCC3)C2)CC1 [20k]
- EC50 [1]: > 10 µM

SMILES: C[N+](C)(C)CCOC(N)=O.[Cl-] [carbachol]
- increase in soluble APP (sAPPα) [2]: significant increase

SMILES: CCOC(=O)N1CCC(N2CCC[C@@H](NC(=O)c3ccccc3C)C2)CC1 [compound 17]
- ACh Max versus high-expressing HTS lines [8]: slightly lower ACh Max
- Brain [9]: 1.89 µM
- Brain:Plasma [9]: 1.17
- Plasma [9]: 1.62 µM
- concentration at 90 min ([9]; male, Sprague-Dawley, rat, brain, oral, 10 mg/kg): 2230 nM
- Kp at 1.5 h ([9]; male, Sprague-Dawley, rat, brain/plasma, po, 10 mg/kg, Brain:Plasma): 1.54
- M1 activation [7]: full activation of M1
- persistence of potentiation after washout [10]: 10 min
- effect on NMDA receptor currents ([10]; listed as VU0364572): potentiates NMDA receptor currents
- CLint scaled [11]: 23.4 mL/min/kg
- inhibition in radioligand binding panel [12]: ≤ 30%
- EC50 [1]: > 30 µM
- functional activity at the D2 receptor [13]: no functional activity
- CLint scaled [14]: 11.2 mL/min/kg

Continued, in another order:

- EC50 [1]: > 10 µM
SMILES: CCOC(=O)N1CCC(N2CCC[C@@H](NC(=O)c3ccccc3Cl)C2)CC1 [20j]

- EC50 [1]: > 30 µM
SMILES: CCOC(=O)N1CCC(NCCNC(=O)c2ccccc2C)CC1 [compound 8]
- activity in radioligand binding panel [3]: ≤ 50%
- effect on NMDA receptor currents [4]: potentiated NMDA receptor currents
- soluble APP (sAPPα) [5]: significant increase
- EC50 [6]: > 30 µM

- M1 activation [7]: less than 30%
SMILES: CCOC(=O)N1CCC(N2CCN(C(=O)c3ccccc3C)CC2)CC1 [compound 13]

- M1 activation [7]: less than 30%
SMILES: CCOC(=O)N1CCC(N2C[C@@H]3C[C@H]2CN3C(=O)c2ccccc2C)CC1 [compound 14]

- M1 activation [7]: less than 30%
SMILES: CCOC(=O)N1CCC(N2C[C@H]3CN(C(=O)c4ccccc4C)C[C@H]3C2)CC1 [compound 15]

- M1 activation [7]: inactive
SMILES: CCOC(=O)N1CCC(N2CCC[C@H](NC(=O)c3ccccc3C)C2)CC1 [compound 16]
